Hits are enriched below; roughly 3.5% of the tested compounds scored in any of these assays.
RGS4 block: inhibitors of human RGS4; P49798; HEK293 M3R/RGS4 inducible, Fluo-4 calcium flux; active compounds read high; triggered by carbachol at its EC20; B-score at 10 µM; 0.45% of 310,000 active; AID 463165;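 active means B-score, a plate-corrected calcium signal, over three deviations above library mean, with baseline fluorescence within five deviations of library mean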;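 further: RGS4 expression induced by doxycycline in cells with stable M3 receptor; B-score is computed from the integrated fluorescence ratio over baseline after carbachol; higher B-score means a larger calcium signal and so more RGS4 inhibition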
Target sequence (P49798 whole entry, looked up): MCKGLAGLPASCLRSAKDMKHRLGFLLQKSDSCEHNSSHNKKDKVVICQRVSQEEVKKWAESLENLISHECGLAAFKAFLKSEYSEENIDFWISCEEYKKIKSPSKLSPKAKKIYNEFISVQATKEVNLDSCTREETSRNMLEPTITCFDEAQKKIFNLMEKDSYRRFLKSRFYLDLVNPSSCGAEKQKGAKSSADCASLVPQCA
MrgX1 antagonist: human MrgX1 receptor antagonism, primary screen. MRGX1-HEK293 calcium flux, Fluo-4, BAM8-22 antagonism; active compounds read low. B-score at 10 µM. 1.3% of 310,000 active;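 active means calcium-response B-score plate-corrected more than 3 library SD below zero, starting fluorescence within 5 deviations, no agonist response on first addition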;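 further: peak minus trough fluorescence over baseline after final BAM8-22 challenge near maximal dose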
Target sequence (Q96LB2 whole entry, looked up): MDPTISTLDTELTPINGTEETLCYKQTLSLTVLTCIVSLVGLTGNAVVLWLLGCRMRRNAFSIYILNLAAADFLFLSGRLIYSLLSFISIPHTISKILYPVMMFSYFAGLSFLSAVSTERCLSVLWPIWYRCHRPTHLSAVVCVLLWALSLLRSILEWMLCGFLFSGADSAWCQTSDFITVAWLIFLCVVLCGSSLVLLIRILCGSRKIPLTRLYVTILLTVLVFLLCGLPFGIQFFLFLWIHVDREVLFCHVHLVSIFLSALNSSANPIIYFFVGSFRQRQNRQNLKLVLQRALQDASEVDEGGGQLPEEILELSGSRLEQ
RGS4 act: RGS4 potentiation or activation | HEK293 M3R/inducible RGS4, carbachol calcium flux Fluo4; active compounds read low | B-score at 10 µM | 0.92% of 310,000 active;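 active means B-score of the integrated calcium signal more than 4 SD below the library mean, with starting fluorescence not abnormally high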;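 further: negative B-score means reduced calcium response which marks RGS4 activation or potentiation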
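Assay system: HEK293 FlpIn-TREx cells, stable M3R, doxycycline-inducible RGS4 / Probe or stimulus: carbachol, ECmax concentration / Times: overnight RGS4 induction, 30 min dye load 37 °C, 20 min compound RT / Signal: kinetic calcium fluorescence imaging with Fluo4-AM dye, 2 µM / Measure: Agonist-evoked peak-minus-minimum fluorescence over baseline, integrated ratio, B score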
MrgX1 allo act: allosterically activates human MrgX1 receptor signaling. MrgX1-HEK293, Fluo-4 calcium flux, FDSS; active compounds read high. B-score at 10 µM. Q96LB2. 0.63% of 310,000 active;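 active means plate-corrected calcium response at least 3 library SD above typical, normal starting fluorescence, not activating the receptor alone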;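 further: compound read alongside a low EC10 to EC30 dose of BAM8-22 agonist; peak minus trough fluorescence over baseline measured at the second addition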
MrgX1 agonist: human MrgX1 receptor agonism, primary screen; AID 588627; MrgX1-HEK293 cells, Fluo-4 calcium fluorescence, agonist mode; active compounds read high; B-score at 10 µM; Q96LB2; 0.44% of 310,000 active;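 active means calcium response B-score plate-corrected fluorescence ratio at least 3 library SD, with starting fluorescence B-score inside 5 SD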
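Assay system: stable human MrgX1 HEK293 cell line. Quantity: 15,000 cells per well. Schedule: cells plated overnight, dye loaded 0.5 h 37 °C, 0.5 h room temperature. Detection: Fluo-4 NW calcium-flux fluorescence, kinetic read. Read-out basis: peak-minus-minimum fluorescence over baseline, converted to B scores. Control set: positive and negative control wells on each plate.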
Active calls of the source: *; i = inactive; x = no result given.

SMILES | RGS4 block | MrgX1 antagonist | RGS4 act | MrgX1 allo act | MrgX1 agonist
N#Cc1ccc(NC(=O)CNc2cc(S(=O)(=O)N3CCOCC3)ccc2NCC2CCCO2)cc1 (stereo not given) | i | i | i | 6.6* | i
Cc1ccc(Sc2nnc(-c3ccccc3)cc2C#N)cc1 | i | i | i | i | i
Cc1nnsc1C(=O)N1CCC(CO)(Cc2ccccc2Cl)CC1 | i | i | i | i | i
CCCC(=O)NC(=S)Nc1ccccc1N1CCOCC1 | i | -7.7* | i | i | i
O=C(O)C(NC(=O)C1CCCN1C(=O)OCc1ccccc1)c1ccccc1 (stereo not given) | i | i | i | i | i
CC1CCN(C(=O)c2ccc3c(c2NCCO)C(=O)c2ccccc2C3=O)CC1 | i | i | i | 9.9* | i
O=C(OCc1nnc(-c2ccccc2)o1)c1cn(-c2ccccc2)nc1-c1ccccc1 | i | i | i | i | i
O=C(C1CC1)N1N=C(c2ccccc2)CC1(O)C(F)(F)F (stereo not given) | i | i | i | i | i
COc1cc(/C=N/N=C(N)N)ccc1OCc1ccc(Cl)cc1 | i | i | i | i | 30*
CC(C)N(C(=S)Nc1cccc(C(F)(F)F)c1)C(C)c1ccccn1 (stereo not given) | i | -9.5* | i | i | i
CCOc1ccc(C(C(=O)NC2CCCC2)N(Cc2ccccc2)C(=O)c2nsc(Cl)c2Cl)cc1 (stereo not given) | i | i | -7.2* | i | i
CN(Cc1ccccc1F)Cc1cc(=O)oc2cc(O)c(Cl)cc12 | i | i | i | i | i
C=Cc1ccc(Cn2nc(-c3ccccc3)ccc2=O)cc1 | i | i | i | i | i
COc1cc(NC(=O)CN(C)Cc2cccc(F)c2)c(C)cc1[N+](=O)[O-] | i | i | i | i | i
CCn1c(C)nc2cc(C(=O)NNC(=S)Nc3ccccc3)ccc21 | i | i | i | i | i
COc1ccc(NC(=O)C2CCCN(S(=O)(=O)c3ccccc3)C2)c(OC)c1 (stereo not given) | i | i | i | i | i
Cc1cc(/C=C2\SC(=S)N(Cc3ccco3)C2=O)c(C)n1-c1ccccc1 | i | -4.5* | i | i | i
O=C(/C=C/c1ccco1)NC(=S)Nc1nc(-c2ccc(Cl)cc2)cs1 | i | i | i | i | i
CCOC(=O)Nc1nc(C)c(C(=O)c2ccc(Cl)cc2)s1 | i | i | i | i | i
Cc1nn(C)c(Oc2cccc(C(F)(F)F)c2)c1C=O | i | -5.9* | i | i | i
CC(=O)c1ccc(OCCCC(=O)NC(C)c2ccc(S(N)(=O)=O)cc2)cc1 (stereo not given) | i | i | i | 6.6* | i
Cc1ccccc1NC(=O)/C(=C/c1ccccc1)c1ccccc1 | i | i | i | 8.1* | i
Cc1cccc(NC(=O)c2ccccn2)c1C | i | i | i | i | i
CN1CCN(c2ccccc2NS(=O)(=O)c2ccc3c(c2)CCN3C(=O)C2CCC2)CC1 | i | i | -9.8* | i | i
O=C(COc1cccc(Cl)c1)NNC(=S)Nc1ccccc1 | i | i | i | 8.7* | i
SMILES | RGS4 block | MrgX1 antagonist | RGS4 act | MrgX1 allo act | MrgX1 agonist
COc1ccc(CCN2CC(C(=O)N(C)C3CCOCC3)CCC2=O)cc1 (stereo not given) | i | i | i | i | i
CC(C)CC(=O)C1=C(O)C(=O)N(Cc2ccccc2)C1c1ccccc1 (stereo not given) | i | i | i | 12* | i
COc1cc2ccccc2cc1C(=O)N(CCN(C)C)c1nc2c(OC)ccc(OC)c2s1 | i | i | i | 8.8* | i
CCCCNc1c(-c2cccc(-c3cc(C(C)=O)cs3)c2)nc2ccc(C)cn12 | i | i | -7.1* | i | i
COc1cc(/C=C2\SC(=S)N(NS(=O)(=O)c3ccccc3)C2=O)cc(OC)c1OC | i | i | i | i | i
CCOC(=O)C1CCN(C(=O)C2CCN(S(=O)(=O)c3cc(Cl)ccc3OCC)CC2)CC1 | i | i | i | i | i
Cc1nn(-c2ccccc2)c2c1C(c1ccc([N+](=O)[O-])cc1)N1C(=N2)C(=O)Nc2ccccc21 (stereo not given) | i | i | -9* | i | i
O=c1/c(=C\c2cc([N+](=O)[O-])cc([N+](=O)[O-])c2O)sc2nc3ccccc3n12 | x | i | x | i | 29*
CC(=O)c1ccc(OCCCC(=O)Nc2cccc(-c3nn[nH]n3)c2)cc1 | i | i | i | i | i
COc1ccc(-c2nn(-c3ccccc3)cc2/C=C2/SC(=S)N(CCC(=O)O)C2=O)cc1 | i | -6* | -7.2* | i | i
O=C(CSc1nccc(=O)[nH]1)N1CCOCC1 | i | i | i | i | i
Cc1c(C(=O)N2CCC(n3nccc3NC(=O)C3CC3)CC2)[nH]c2ccc(Cl)cc12 | i | i | i | i | i
O=C(NCCCO)c1nnc(Cc2c(F)cccc2Cl)o1 | i | i | i | i | i
CCC(CC)Nc1ccc(C(CC(N)=O)NC(=O)c2ccccc2)cc1[N+](=O)[O-] (stereo not given) | i | i | i | i | i
CC(=O)N1c2ccc(S(=O)(=O)NCCC(=O)Nc3ccc(C)c(F)c3)cc2CC1C (stereo not given) | i | i | i | i | i
O=C1C(Cl)=C(Nc2ccc3cn[nH]c3c2)C(=O)c2ccccc21 | i | -9.6* | i | i | i
C=C(C)COc1ccc(-c2[nH]ncc2Oc2ccccc2OC)c(O)c1 | i | i | i | i | i
O=C1NN(c2ccccc2)C(=O)/C1=C/c1cccs1 | i | i | i | i | 43*
CCN(CC)N=Nc1ccc(C(=O)O)cc1 | i | -5.5* | i | i | i
COc1ccccc1-n1cc(CN2CCN(CC(C)C)C(CCO)C2)cn1 (stereo not given) | i | -5.8* | i | i | i
Cc1ccc(C(=O)NC(=S)NNC(=O)c2ccccc2O)cc1 | i | i | i | i | i
COc1ccc(CN(C)C(=O)C23CC4CC(CC(Cl)(C4)C2)C3)c(OC)c1OC | i | i | i | i | i
CC(=O)Nc1cccc(NC(=O)CSc2ncc(C(=O)Nc3ccccc3)c(=O)n2C)c1 | 5.8* | i | i | i | i
C=CCn1c(SCc2ccc(C#N)cc2)nnc1-c1cccc(Cl)c1 | i | i | i | i | i
Cc1ccc2c(c1)N(C)/C(=C/c1cccc[n+]1C)S2 | i | -7.2* | -7.3* | i | i
